Activity calls are given as the source filed them. The rule behind the calls is not given here.
Experiments:
Sindbis virus = test: Antiviral activity against Sindbis virus infected in african green monkey Vero cells; type: functional, organism-based
Human alphaherpesvirus 1 [1] = test: Antiviral activity against acyclovir-resistant […]-deficient HSV1 infected in human HEL cells; type: functional, organism-based
[2] = test system: Vesicular stomatitis virus; test: Antiviral activity against VSV infected in human HeLa cells; type: functional, organism-based
Human respirovirus 3 = test: Antiviral activity against Parainfluenza virus 3 infected in african green monkey Vero cells; type: functional, organism-based
Human betaherpesvirus 5 [3] = test: Antiviral activity against HCMV AD169 infected in human HEL cells assessed inhibition of virus-induced cytopathicity after 7 days postinfection; type: functional, organism-based; conditions: Human betaherpesvirus 5, AD169, HEL, 168 h
How it was run: (§1)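 HEL fibroblasts were infected at 100 PFU. After 2 h, residual virus was removed and medium with test compound was added at several concentrations, in duplicate. Cells were incubated 7 days at 37 °C, fixed with ethanol and stained with Giemsa.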

Coxsackievirus B4 [4] = test: Antiviral activity against Coxsackievirus B4 infected in african green monkey Vero cells; type: functional, organism-based
[5] = test system: Respiratory syncytial virus; test: Antiviral activity against RSV infected in human HeLa cells; type: functional, organism-based
[6] = Cytotoxicity against human HEL cells assessed as morphological alteration after 3 days; type: cell-based
How it was run: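 HEL cultures were examined under the microscope. MCC was recorded as the compound concentration causing a microscopically detectable alteration of normal cell morphology.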

[7] = Therapeutic index, ratio of CC50 for human HEL cells to EC50 for Human cytomegalovirus; type: cell-based; conditions: read-out: Ratio CC50/EC50
How it was run: (§2)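 Index calculated as CC50 (HEL cell growth, 3 days, Coulter count) divided by EC50 from the HEL-cell antiviral assays: HCMV cytopathicity at 7 days for line 18, VZV plaque reduction at 5 days for line 19.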

Human alphaherpesvirus 3 [8] = test: Antiviral activity against Varicella zoster virus YS infected in human HEL cells assessed reduction in viral plaque formation; type: functional, organism-based; conditions: Human alphaherpesvirus 3, YS
Punta Toro virus = test: Antiviral activity against Punta Toro virus infected in african green monkey Vero cells; type: functional, organism-based
Human betaherpesvirus 5 [9] = test: Antiviral activity against HCMV Davis infected in human HEL cells assessed inhibition of virus-induced cytopathicity after 7 days postinfection; type: functional, organism-based; conditions: Human betaherpesvirus 5, Davis, 168 h; how it was run: as §1
Human alphaherpesvirus 2 = test: Antiviral activity against HSV2 infected in human HEL cells; type: functional, organism-based
Human alphaherpesvirus 3 [10] = test: Antiviral activity against thymidine kinase expressing Varicella zoster virus Oka infected in human HEL cells assessed reduction in viral plaque formation; type: functional, organism-based; conditions: Human alphaherpesvirus 3, Oka
How it was run: (§3)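 Confluent HEL cell monolayers were inoculated with VZV at 20 PFU per well. Residual virus was removed after 2 h, and compound was added at varying concentrations, in duplicate.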

Coxsackievirus B4 [11] = test: Antiviral activity against Coxsackievirus B4 infected in human HeLa cells; type: functional, organism-based
Vaccinia virus = test: Antiviral activity against Vaccinia virus infected in human HEL cells; type: functional, organism-based; conditions: Orthopoxvirus vaccinia
[12] = test system: Vesicular stomatitis virus; test: Antiviral activity against VSV infected in human HEL cells; type: functional, organism-based
[13] = Therapeutic index, ratio of CC50 for human HEL cells to EC50 for Varicella zoster virus; type: cell-based; conditions: read-out: Ratio CC50/EC50; how it was run: as §2
[14] = test system: Mammalian orthoreovirus 3; test: Antiviral activity against Reovirus 3 infected in african green monkey Vero cells; type: functional, organism-based
[15] = Cytotoxicity against human HEL cells assessed as reduction of growth after 3 days; type: cell-based
How it was run: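 HEL cells were seeded at 5 × 10³ cells/well and grown 24 h before compound was added at different concentrations. After 3 days at 37 °C, cells were counted with a Coulter counter. CC50, the concentration halving growth relative to untreated controls, was read from plots of cell number (% of control) against concentration.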

Human alphaherpesvirus 1 [16] = test: Antiviral activity against HSV1 KOS infected in human HEL cells; type: functional, organism-based
Human alphaherpesvirus 3 [17] = test: Antiviral activity against thymidine kinase deficient Varicella zoster virus 07/1 infected in human HEL cells assessed reduction in viral plaque formation; type: functional, organism-based; conditions: Human alphaherpesvirus 3, HEL; how it was run: as §3
Human alphaherpesvirus 3 [18] = test: Antiviral activity against Varicella zoster virus YSR infected in human HEL cells assessed reduction in viral plaque formation; type: functional, organism-based; conditions: Human alphaherpesvirus 3, YSR

CCC1(Cc2ccccc2)OS(=O)(=O)C=C1OCc1ccccc1 (racemic)
Activity (Sindbis virus): inactive | Activity (Human alphaherpesvirus 1 [1]): inactive | Activity [2]: inactive | Activity (Human respirovirus 3): inactive | EC50 (Human betaherpesvirus 5 [3]): 13 µM | Activity (Coxsackievirus B4 [4]): inactive | Activity [5]: inactive | MCC at 72 h [6]: ≥ 50 µM | selectivity ratio [7]: ≥ 5 | EC50 (Human alphaherpesvirus 3 [8]): 3.6 µM | Activity (Punta Toro virus): inactive | EC50 (Human betaherpesvirus 5 [9]): 9.3 µM | Activity (Human alphaherpesvirus 2): inactive | EC50 (Human alphaherpesvirus 3 [10]): 6.4 µM | Activity (Coxsackievirus B4 [11]): inactive | Activity (Vaccinia virus): inactive | Activity [12]: inactive | selectivity ratio [13]: ≥ 5 | Activity [14]: inactive | CC50 at 72 h [15]: 200 µM | Activity (Human alphaherpesvirus 1 [16]): inactive | EC50 (Human alphaherpesvirus 3 [17]): 5.6 µM

CCC1(Cc2ccccc2)OS(=O)(=O)C=C1OCc1ccc(F)cc1 (racemic)
EC50 (Human betaherpesvirus 5 [3]): 15 µM | MCC at 72 h [6]: ≥ 50 µM | EC50 (Human alphaherpesvirus 3 [8]): 10.4 µM | EC50 (Human alphaherpesvirus 3 [18]): 9.3 µM | EC50 (Human betaherpesvirus 5 [9]): 7 µM | EC50 (Human alphaherpesvirus 3 [10]): 8.6 µM | CC50 at 72 h [15]: > 50 µM | EC50 (Human alphaherpesvirus 3 [17]): 8.6 µM

Reference: ChEMBL document CHEMBL1152768, “4-Benzyloxy-gamma-sultone derivatives: discovery of a novel family of non-nucleoside inhibitors of human cytomegalovirus and varicella zoster virus” (J Med Chem, 2009)
